Data from ChEMBL document CHEMBL4024803, “New Steroidal 4-Aminoquinolines Antagonize Botulinum Neurotoxin Serotype A in Mouse Embryonic Stem Cell Derived Motor Neurons in Postintoxication Model” (J Med Chem, 2018).
pIC50: −log10 of the molar value. ≈ marks a conversion by molar mass, not a printed value.

How the values were obtained:
[1] = Drug uptake in mouse serum at 400 mg/kg, po measured at 22 mins by UPLC-MS/MS method; assay type: ADME, organism-based; settings: read-out: Drug uptake
Procedure, shortened: (§1)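 Single oral dose (400 mg/kg, 7 mice; 600 mg/kg, 6 mice), dissolved in DMSO and suspended in 0.5% hydroxyethylcellulose–0.1% Tween 80. Blood taken by cardiac puncture under chloroform, one mouse per time point, 15–120 min. Serum proteins precipitated with 2 volumes acetonitrile; analysed by UPLC-MS/MS against blank human serum calibration. Half-life read from the concentration–time curve.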

[2] = biological target: Botulinum neurotoxin type A (Clostridium botulinum) (UniProt P0DPI0); experiment: (§2) Inhibition of Clostridium botulinum BoNT/A holotoxin-mediated SNAP-25 cleavage in mouse HBG3 cell-derived motor neurons preincubated for 30 mins followed by intoxication measured after 4 hrs by Western blot method
[3] = biological target: T1, Botulinum neurotoxin type A (Clostridium botulinum, UniProt P0DPI0); experiment: as §2
[4] = Drug uptake in mouse serum at 600 mg/kg, po measured at 30 mins by UPLC-MS/MS method; assay type: ADME, organism-based; settings: read-out: Drug uptake; procedure, shortened: as §1
Mus musculus [5] = experiment: Cmax in mouse at 400 mg/kg, po by UPLC-MS/MS method; assay type: ADME, organism-based; design: dose 400 mg/kg, route oral; settings: in vivo; procedure, shortened: as §1
Mus musculus [6] = experiment: Toxicity in mouse assessed as effect on behavior at 160 mg/kg, po administered for 3 days measured 2 times a day for 30 days; assay type: organism-based; settings: in vivo, 720 h
Procedure, shortened: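 Groups of five healthy mice were dosed per os for three consecutive days, suspended in 0.5% hydroxyethylcellulose–0.1% Tween 80. Behaviour and appearance were monitored twice daily for 30 days, with survival assessed at 30 days. Non-toxic was defined as all 5 surviving with normal appearance and behaviour.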

Mus musculus [7] = experiment: Tmax in mouse at 400 mg/kg, po by UPLC-MS/MS method; assay type: ADME, organism-based; settings: in vivo
Procedure, shortened: (§3)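 Single oral dose in DMSO suspended in 0.5% hydroxyethylcellulose–0.1% Tween 80, given to 7 (400 mg/kg) or 6 (600 mg/kg) mice. Serum came from cardiac puncture under chloroform, one mouse per time point, 15–120 min. Acetonitrile-precipitated serum was analysed by UPLC-MS/MS against calibration in blank human serum.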

[8] = Drug uptake in mouse serum at 600 mg/kg, po measured at 120 mins by UPLC-MS/MS method; assay type: ADME, organism-based; settings: read-out: Drug uptake; procedure, shortened: as §1
Mus musculus [9] = experiment: Half life in mouse at 400 mg/kg, po by UPLC-MS/MS method; assay type: ADME, organism-based; settings: in vivo; procedure, shortened: as §1
Mus musculus [10] = experiment: Time at which drug concentration stays above 3 uM in mouse at 600 mg/kg, po by UPLC-MS/MS method; assay type: ADME, organism-based; settings: in vivo; procedure, shortened: as §3
[11] = Solubility of the compound by spectrofluorimetric detection-based shake-flask method; assay type: physicochemical
[12] = biological target: Botulinum neurotoxin type A (Clostridium botulinum) (UniProt P0DPI0); experiment: Inhibition of Clostridium botulinum BoNT/A holotoxin-mediated SNAP-25 cleavage in mouse HBG3 cell-derived motor neurons assessed as full length of SNAP-25 at 20 uM treated at 60 mins post intoxication by Western blot method relative to control; design: scale not given: the % may be the effect or the level left
Cytochrome P450 2C19 = Cytochrome P450 2C19 (Homo sapiens, UniProt P33261); experiment: Inhibition of CYP2C19 (unknown origin) using CEC as substrate; assay type: ADME
Cytochrome P450 2C19, sequence (P33261 whole entry): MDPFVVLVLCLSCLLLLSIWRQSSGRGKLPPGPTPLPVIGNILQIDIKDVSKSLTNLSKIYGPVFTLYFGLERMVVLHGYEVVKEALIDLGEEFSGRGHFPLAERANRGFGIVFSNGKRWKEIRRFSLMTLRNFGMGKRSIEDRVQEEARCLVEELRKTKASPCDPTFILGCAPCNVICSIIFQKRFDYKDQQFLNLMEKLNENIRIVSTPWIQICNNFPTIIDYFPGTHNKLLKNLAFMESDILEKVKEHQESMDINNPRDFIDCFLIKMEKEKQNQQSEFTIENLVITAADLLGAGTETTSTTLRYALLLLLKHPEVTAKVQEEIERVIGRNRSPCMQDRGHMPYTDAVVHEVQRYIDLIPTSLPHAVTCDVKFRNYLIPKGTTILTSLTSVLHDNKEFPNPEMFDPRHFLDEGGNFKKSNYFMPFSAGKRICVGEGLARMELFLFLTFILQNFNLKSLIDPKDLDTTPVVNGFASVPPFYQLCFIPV
Procedure, shortened: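 Active CYP450 enzyme incubated at 37°C for a set time with a fluorogenic probe substrate (BQ, DBF or BFC for CYP3A4; CEC for CYP2C19; AMMC for CYP2D6). IC50 derived from net fluorescent signal.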

[13] = biological target: Botulinum neurotoxin type A (Clostridium botulinum) (UniProt P0DPI0); experiment: Inhibition of Clostridium botulinum BoNT/A holotoxin-mediated SNAP-25 cleavage in mouse HBG3 cell-derived motor neurons assessed as full length of SNAP-25 at 10 uM preincubated for 30 mins followed by intoxication measured after 4 hrs by Western blot method relative to control; design: scale not given: the % may be the effect or the level left
Plasma = experiment: Protein binding in human plasma after 4 hrs by equilibrium dialysis method; assay type: ADME, cell-free
Procedure, shortened: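 Equilibrium dialysis against buffer, 4 h at 37°C with shaking. After incubation both chambers were matrix-matched and protein-precipitated with cold acetonitrile/water/formic acid containing internal standard. Supernatants were analysed by LC-MS/MS. % free = buffer-chamber / plasma-chamber concentration × 100.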

[14] = biological target: T1, Botulinum neurotoxin type A
Liver [15] = experiment: Half life in human liver microsomes; assay type: ADME, microsome
Procedure, shortened: (§4)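 Substrate-depletion assay: compound incubated with human or mouse liver microsomes for 1 h at 37°C. Half-life and intrinsic clearance derived from compound loss.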

[16] = biological target: Botulinum neurotoxin type A (Clostridium botulinum) (UniProt P0DPI0); experiment: Inhibition of Clostridium botulinum BoNT/A light chain at 20 uM using P39 as substrate preincubated for 10 mins followed by substrate addition measured after 10 mins by HPLC method relative to control
Procedure, shortened: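 Purified BoNT/A light chain (20 nM) with 0.2 mg/mL BSA in 50 mM HEPES pH 7.4, preincubated with compound for 10 min at room temperature. Cleavage fragments were separated by reversed-phase HPLC (214/280 nm). Percent inhibition was taken from fragment peak areas with vs without compound. Mean of three experiments.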

[17] = Protein binding in mouse plasma at 600 mg/kg, po by ultra-centrifugation method; assay type: ADME, organism-based; settings: read-out: PPB
[18] = biological target: Botulinum neurotoxin type A (Clostridium botulinum) (UniProt P0DPI0); experiment: Inhibition of Clostridium botulinum BoNT/A holotoxin-mediated SNAP-25 cleavage in mouse HBG3 cell-derived motor neurons assessed as full length of SNAP-25 at 20 uM preincubated for 30 mins followed by intoxication measured after 4 hrs by Western blot method relative to control; design: scale not given: the % may be the effect or the level left
Serum = experiment: Drug uptake in mouse serum at 400 mg/kg, po measured at 90 mins by UPLC-MS/MS method; assay type: ADME, organism-based; settings: in vivo, 1.5 h, BLD = below limit of detection; procedure, shortened: as §1
Liver [19] = experiment: Half life in mouse liver microsomes; assay type: ADME, microsome; procedure, shortened: as §4
Mus musculus [20] = experiment: Drug metabolism in mouse assessed as M+16 metabolite formation at 400 to 600 mg/kg, po by UPLC-MS/MS method; assay type: ADME, organism-based; settings: in vivo
[21] = Drug uptake in mouse serum at 400 mg/kg, po measured at 45 mins by UPLC-MS/MS method; assay type: ADME, organism-based; settings: read-out: Drug uptake; procedure, shortened: as §1
Mus musculus [22] = experiment: Half life in mouse at 600 mg/kg, po by UPLC-MS/MS method; assay type: ADME, organism-based; settings: in vivo; procedure, shortened: as §1
Mus musculus [23] = experiment: Toxicity in mouse assessed as effect on appearance at 400 to 600 mg/kg, po administered as single dose measured 2 times a day for 30 days; assay type: organism-based; settings: in vivo, 720 h
Procedure, shortened: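 Two groups of 5 healthy mice each received one oral dose, 400 or 600 mg/kg. Survival, appearance and behaviour were followed for 30 days. Non-toxic was defined as all 5 surviving with normal appearance and behaviour.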

With `CC(=O)O[C@H]1C[C@H]2[C@@H]([C@H](OC(C)=O)C[C@@H]3C[C@H](N)CC[C@@]32C)[C@@H]2CC[C@H]([C@H](C)CCCNCCCCNc3ccnc4cc(Cl)ccc34)[C@@]12C` the concentration at 22 min [1] was 7.8 µM, the inhibition [2] was “Dose-dependent effect” and the pIC50 [3] was 5.00. For the same molecule, the concentration at 0.5 h [4] was 5.9 µM, the Cmax (Mus musculus [5]) was 7.8 µM and the Activity (Mus musculus [6]) was “Non-Toxic”. It also gave a Tmax (Mus musculus [7]) of 22 min, a concentration at 2 h [8] of 2.4 µM and a t1/2 (Mus musculus [9]) of 43 min. It also gave a Time (Mus musculus [10]) greater than 45 min, a solubility thermodynamic [11] of 640 µg/mL (≈ 902 µM) and an Activity [12] of 45%. For the same molecule, the pIC50 (Cytochrome P450 2C19) was 5.30, the Activity [13] was 72% and the PPB (Plasma) was greater than 99%. It also gave a pIC50 [14] of 5.10, a t1/2 (Liver [15]) greater than 60 min and an inhibition [16] of 66%. For the same molecule, the fraction unbound [17] was less than 0.01, the Activity [18] was 88% and the Drug uptake (Serum) was “Bld”. For the same molecule, the t1/2 (Liver [19]) was greater than 60 min, the Drug metabolism (Mus musculus [20]) was “Metabolite_Notdetected” and the concentration at 0.75 h [21] was 3.3 µM. For the same molecule, the t1/2 (Mus musculus [22]) was 23 min and the Activity (Mus musculus [23]) was “Non-Toxic”.
